Sampled rows, rich in hits. Any-hit rate of the full collection: about 1.8%.
NPY2 pot ag = human NPY-Y2 potentiation or agonism, primary screen | P49146 | cells expressing NPY-Y2, potentiator/agonist read-out | activation, % at 3.6 µM | 0.45% of 220,000 active | AID 1359; in the data active = activation above about 27%;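 also: cells stimulated with NPY near EC25 plus isoproterenol at EC100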
Target sequence (P49146 whole entry, looked up): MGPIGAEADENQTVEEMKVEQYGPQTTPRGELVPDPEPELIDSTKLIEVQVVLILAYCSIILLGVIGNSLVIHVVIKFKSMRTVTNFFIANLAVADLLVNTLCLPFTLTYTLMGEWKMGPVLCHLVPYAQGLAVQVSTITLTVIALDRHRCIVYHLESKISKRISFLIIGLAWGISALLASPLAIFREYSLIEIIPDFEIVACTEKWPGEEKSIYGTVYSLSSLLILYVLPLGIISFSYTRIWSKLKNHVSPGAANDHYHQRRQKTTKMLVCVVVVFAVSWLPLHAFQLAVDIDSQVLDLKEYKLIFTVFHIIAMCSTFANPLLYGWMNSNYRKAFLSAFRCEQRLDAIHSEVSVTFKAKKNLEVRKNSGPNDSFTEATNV
NPY-Y1 PAM-ag = potentiates or activates human NPY-Y1 receptor; NPY-Y1 expressing cells, potentiator/agonist activation; AID 1304; activation, % at 3.6 µM; 0.37% of 220,000 active; in the data active = activation above about 33%, passing the limit was not always enough;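 also: cells stimulated with NPY at EC10 then isoproterenol at EC100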
NPY-Y1 antag = antagonists of human neuropeptide Y receptor Y1. 1% of 200,000 active. P25929. inhibition, % at 3.6 µM. AID 1040. HEK293-CNG Y1 cells, membrane potential fluorescence; NPY at EC95, then isoproterenol;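 active = inhibition above the campaign mean inhibition of all tested compounds plus 3 SD, cut at about 20% in these data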
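Material: HEK293 Y1/CNG channel cell line; also added: NPY (25 nM), isoproterenol (1 µM), Ro 20-1724 (25 µM); doses: one concentration, 3.6 µM, in 0.4% DMSO; schedule: compound incubation 1 h at room temperature, readout 45 min post-stimulation; technique: membrane potential fluorescence; measure: fluorescence ratio normalized to % inhibition between controls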
NPY Y2 blocker = antagonists of human neuropeptide Y receptor Y2; P49146; AID 793; NPY-Y2 expressing cells, antagonist mode; inhibition, % at 2.7 µM; 0.99% of 140,000 active; in the data active = inhibition above about 17%
Of the large screens only hits and unclear results are named; the others gave an inactive call.

O=C(C1CCN(CCCc2ccccc2)CC1)N(CCc1ccccc1)Cc1ccccc1	NPY-Y1 antag 26.8, NPY Y2 blocker 35.8
O=C(COc1ccc(Br)cc1)Nc1ccc([N+](=O)[O-])cn1	NPY-Y1 antag 21
CCOC(=O)c1c(NC(=O)CSc2nnc(C)s2)sc2c1CCCCC2	NPY-Y1 antag 39.2, NPY Y2 blocker 19.5
CCOc1cccc2cc(C(=O)NCCC3=CCCCC3)c(=O)oc12	none (no result: NPY Y2 blocker)
O=S(=O)(c1ccc(F)cc1)N1CC2CCCN2c2ccc(C(F)(F)F)cc21 (stereo unspecified)	NPY2 pot ag 44, NPY-Y1 PAM-ag 64
Cc1ccc(C(=O)Nc2ccc(C(=O)O)cc2)cc1S(=O)(=O)NCc1ccccc1	none (no result: NPY Y2 blocker)
CCN(C(=O)COC(=O)c1cc(=O)[nH]c2ccccc12)C1CCS(=O)(=O)C1 (stereo unspecified)	none (no result: NPY-Y1 antag, NPY Y2 blocker)
COCCN(C(=S)Nc1c(C)cc(C)cc1C)C(C)c1cccs1 (stereo unspecified)	none (no result: NPY Y2 blocker)
Cc1ccc(S(=O)(=O)/N=C(\Nc2cc(C)on2)c2ccc(Cl)cc2)cc1	none
Cc1cccc(C)c1NC(=O)CSc1nnc(C)n1CC1CCCO1 (stereo unspecified)	none (no result: NPY Y2 blocker)
COc1ccc(C(O)C(CN2CCOCC2)c2ccccc2)cc1F (stereo unspecified)	none
COc1ccc(S(=O)(=O)NC(C)(C)C)cc1-c1nnc2c3ccccc3c(C)nn12	NPY-Y1 antag 30, NPY Y2 blocker 36
CCOC(=O)C1=C(C)NC(=O)NC1c1ccsc1 (stereo unspecified)	NPY2 pot ag 40, NPY-Y1 PAM-ag 111
COc1ccc(C(=O)C2CCCN(C(=O)c3ccoc3C)C2)cc1F (stereo unspecified)	none (no result: NPY-Y1 antag, NPY Y2 blocker)
Cc1ccc(NC(=O)Cc2cc(C(=O)O)c3ccccc3n2)c(C)c1	NPY2 pot ag 79.7, NPY-Y1 PAM-ag 77.7 (no result: NPY Y2 blocker)
COc1cccc(CN2CCNC(=O)C2CC(=O)NCCn2ccc3ccccc32)c1OC (stereo unspecified)	none (no result: NPY Y2 blocker)
Cc1ccc(S(=O)(=O)N(C)C)cc1NC(=O)c1cccnc1Oc1ccccc1	none (no result: NPY-Y1 antag, NPY Y2 blocker)
CCC(C)(C)NC(=O)C(c1cccn1C)N(C(=O)Cn1nnc2ccccc21)c1ccccc1OC (stereo unspecified)	none
COc1ccc(N2CCN(C(=O)c3cc4c(s3)-c3ccccc3S(=O)(=O)C4)CC2)cc1	NPY2 pot ag 67.4, NPY-Y1 PAM-ag 81.3 (no result: NPY-Y1 antag, NPY Y2 blocker)
O=C(C1CCN(S(=O)(=O)c2cnc[nH]2)CC1)N(CCc1ccccc1)Cc1ccccc1	none (no result: NPY Y2 blocker)
CCOC(=O)N1CCC(NC(=O)CSCc2nc(-c3sccc3C)oc2C)CC1	none
Cc1ccc(-n2ncc(C(=O)Nc3cc(Cl)ccc3Cl)c2C2CCNCC2)cc1	none (no result: NPY Y2 blocker)
CC(NC(=O)c1cc(-c2ccc3c(c2)OCO3)nc2ccccc12)C(C)(C)C (stereo unspecified)	NPY-Y1 antag 147, NPY Y2 blocker 151
CC(C)Cn1c(N)c(C(=O)COC(=O)CCc2nc3ccccc3s2)c(=O)n(C)c1=O	NPY-Y1 antag 20 (no result: NPY Y2 blocker)
CSc1nc(-c2ccco2)nn1S(=O)(=O)c1ccc(C)cc1	none
COc1ccc(S(=O)(=O)Nc2cccc(Cl)c2)cc1OC	NPY2 pot ag 58, NPY-Y1 PAM-ag 68
COc1ccc2nc(NC(=O)C3CCN(S(=O)(=O)c4cccc5nsnc45)CC3)sc2c1	NPY-Y1 PAM-ag 47
C#CCn1cc(/C=N/Nc2nc3ccccc3[nH]2)c2ccccc21	NPY2 pot ag 49, NPY-Y1 PAM-ag 45
c1ccc(CCN(Cc2ccccc2)C2CCN(C3CCCC3)CC2)cc1	NPY-Y1 antag 21.4 (no result: NPY Y2 blocker)
Cc1ccc(-c2cnc(NCc3cc4c(cc3[N+](=O)[O-])OCO4)n2C)cc1C	NPY2 pot ag 88.5, NPY-Y1 PAM-ag 102.0 (no result: NPY Y2 blocker)
Nc1ccc(-c2cc(-c3cccc(N)c3)nc(-c3ccccc3)n2)cc1	NPY2 pot ag 45, NPY-Y1 PAM-ag 54
COc1ccccc1C(=O)Nc1ccc(Br)cc1C	none (no result: NPY Y2 blocker)
OCCC1CN(Cc2cc(F)ccc2-n2cccn2)CCN1C1CCCC1 (stereo unspecified)	none (no result: NPY-Y1 antag, NPY Y2 blocker)
COc1ccc(-c2nnc(SCC(=O)Nc3cc(S(=O)(=O)N4CCCCC4)ccc3Cl)n2N)cc1	none
Cc1cccc(OCc2nc(C#N)c(N3CCCC3)o2)c1	none (no result: NPY-Y1 antag, NPY Y2 blocker)
CCCc1cc(C(=O)O)c2ccccc2n1	none
